Laboratory results reported in ChEMBL document CHEMBL3352599, “Radiosynthesis and biological evaluation of a novel enoyl-ACP reductase inhibitor for Staphylococcus aureus” (Eur J Med Chem, 2014).

Tests used:
Blood [1] = assay: Drug uptake in blood of Swiss Webster thigh infected mouse model infected with methicillin-resistant Staphylococcus aureus BAA1762 at 3.7 MBq, iv after 45 mins; type: ADME, organism-based; conditions: in vivo, 0.75 h
Procedure, shortened: (§1)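 Neutropenic mice (ip cyclophosphamide) given 5×10^5 MRSA cells into the left thigh muscle. [11C]-label given into the lateral tail vein in ethanol/saline (1/3) under isoflurane, then mice recovered and moved freely. Killed by cervical dislocation; muscle from both thighs and blood collected, weighed and well-counted. Reported as %ID/g, mean ± SD, n=3.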

Lung = assay: Drug uptake in lung of Swiss Webster systemic infected mouse model infected with methicillin-resistant Staphylococcus aureus BAA1762 at 3.7 MBq, iv after 20 mins; type: ADME, organism-based; conditions: in vivo
Procedure, shortened: (§2)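 Neutropenic mice (ip cyclophosphamide) infected ip with 2×10^7 MRSA cells. [11C]-label given into the lateral tail vein in ethanol/saline (1/3) under isoflurane, then mice recovered and moved freely. Killed by cervical dislocation; blood taken by cardiac puncture, organs excised, weighed and well-counted. Reported as %ID/g, mean ± SD, n=3.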

Spleen [2] = assay: Drug uptake in spleen of Swiss Webster systemic infected mouse model infected with methicillin-resistant Staphylococcus aureus BAA1762 at 3.7 MBq, iv after 60 mins; type: ADME, organism-based; conditions: in vivo, 1 h; procedure, shortened: as §2
[3] = Drug uptake in healthy thigh of Swiss Webster thigh infected mouse model infected with methicillin-resistant Staphylococcus aureus BAA1762 at 3.7 MBq, iv after 30 mins; type: ADME, organism-based, Thigh muscle; conditions: in vivo, 0.5 h; procedure, shortened: as §1
Kidney [4] = assay: Drug uptake in kidney of healthy Swiss Webster mouse at 3.7 MBq, iv after 20 mins; type: ADME, organism-based; conditions: in vivo
Procedure, shortened: as §2, with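 “Uninfected control mice.” for “Neutropenic mice (ip cyclophosphamide) infected ip with 2×10^7 MRSA cells.”, “spleen, lung, liver and kidney” for “organs”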

Spleen [5] = assay: Drug uptake in spleen of Swiss Webster systemic infected mouse model infected with methicillin-resistant Staphylococcus aureus BAA1762 at 3.7 MBq, iv after 20 mins; type: ADME, organism-based; conditions: in vivo; procedure, shortened: as §2
Kidney [6] = assay: Drug uptake in kidney of healthy Swiss Webster mouse at 3.7 MBq, iv after 40 mins; type: ADME, organism-based; conditions: in vivo
Procedure, shortened: as §2, with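 “Uninfected control mice.” for “Neutropenic mice (ip cyclophosphamide) infected ip with 2×10^7 MRSA cells.”, “spleen, lung, liver and kidney” for “organs”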

Liver [7] = assay: Drug uptake in liver of healthy Swiss Webster mouse at 3.7 MBq, iv after 60 mins; type: ADME, organism-based; conditions: in vivo, 1 h
Procedure, shortened: as §2, with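 “Uninfected control mice.” for “Neutropenic mice (ip cyclophosphamide) infected ip with 2×10^7 MRSA cells.”, “spleen, lung, liver and kidney” for “organs”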

Spleen [8] = assay: Drug uptake in spleen of Swiss Webster systemic infected mouse model infected with methicillin-resistant Staphylococcus aureus BAA1762 at 3.7 MBq, iv after 40 mins; type: ADME, organism-based; conditions: in vivo; procedure, shortened: as §2
[9] = Drug uptake in infected thigh of Swiss Webster thigh infected mouse model infected with methicillin-resistant Staphylococcus aureus BAA1762 at 3.7 MBq, iv after 30 mins; type: ADME, organism-based, Thigh muscle; conditions: in vivo, 0.5 h; procedure, shortened: as §1
Kidney [10] = assay: Drug uptake in kidney of Swiss Webster systemic infected mouse model infected with methicillin-resistant Staphylococcus aureus BAA1762 at 3.7 MBq, iv after 20 mins; type: ADME, organism-based; conditions: in vivo; procedure, shortened: as §2
[11] = Drug uptake in infected thigh of Swiss Webster thigh infected mouse model infected with methicillin-resistant Staphylococcus aureus BAA1762 at 3.7 MBq, iv after 45 mins; type: ADME, organism-based, Thigh muscle; conditions: in vivo, 0.75 h; procedure, shortened: as §1
Blood [12] = assay: Drug uptake in blood of Swiss Webster systemic infected mouse model infected with methicillin-resistant Staphylococcus aureus BAA1762 at 3.7 MBq, iv after 60 mins; type: ADME, organism-based; conditions: in vivo, 1 h; procedure, shortened: as §2
[13] = Drug uptake in infected thigh of Swiss Webster thigh infected mouse model infected with methicillin-resistant Staphylococcus aureus BAA1762 at 3.7 MBq, iv after 15 mins; type: ADME, organism-based, Thigh muscle; conditions: in vivo, 0.25 h; procedure, shortened: as §1
Blood [14] = assay: Drug uptake in blood of Swiss Webster thigh infected mouse model infected with methicillin-resistant Staphylococcus aureus BAA1762 at 3.7 MBq, iv after 15 mins; type: ADME, organism-based; conditions: in vivo, 0.25 h; procedure, shortened: as §1
Liver [15] = assay: Drug uptake in liver of Swiss Webster systemic infected mouse model infected with methicillin-resistant Staphylococcus aureus BAA1762 at 3.7 MBq, iv after 20 mins; type: ADME, organism-based; conditions: in vivo; procedure, shortened: as §2
[16] = Drug uptake in infected thigh of Swiss Webster thigh infected mouse model infected with methicillin-resistant Staphylococcus aureus BAA1762 at 3.7 MBq, iv after 60 mins; type: ADME, organism-based, Thigh muscle; conditions: in vivo, 1 h; procedure, shortened: as §1
Spleen [17] = assay: Drug uptake in spleen of healthy Swiss Webster mouse at 3.7 MBq, iv after 60 mins; type: ADME, organism-based; conditions: in vivo, 1 h
Procedure, shortened: as §2, with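 “Uninfected control mice.” for “Neutropenic mice (ip cyclophosphamide) infected ip with 2×10^7 MRSA cells.”, “spleen, lung, liver and kidney” for “organs”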

Spleen [18] = assay: Drug uptake in spleen of healthy Swiss Webster mouse at 3.7 MBq, iv after 20 mins; type: ADME, organism-based; conditions: in vivo
Procedure, shortened: as §2, with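 “Uninfected control mice.” for “Neutropenic mice (ip cyclophosphamide) infected ip with 2×10^7 MRSA cells.”, “spleen, lung, liver and kidney” for “organs”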

Liver [19] = assay: Drug uptake in liver of healthy Swiss Webster mouse at 3.7 MBq, iv after 20 mins; type: ADME, organism-based; conditions: in vivo
Procedure, shortened: as §2, with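 “Uninfected control mice.” for “Neutropenic mice (ip cyclophosphamide) infected ip with 2×10^7 MRSA cells.”, “spleen, lung, liver and kidney” for “organs”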

Blood [20] = assay: Drug uptake in blood of healthy Swiss Webster mouse at 3.7 MBq, iv after 60 mins; type: ADME, organism-based; conditions: in vivo, 1 h
Procedure, shortened: as §2, with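 “Uninfected control mice.” for “Neutropenic mice (ip cyclophosphamide) infected ip with 2×10^7 MRSA cells.”, “spleen, lung, liver and kidney” for “organs”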

Compound: CCCCCCc1ccc(Oc2ccccc2[11C]#N)c(O)c1
- Drug uptake (Blood [1]): 0.28 %ID/cc
- Drug uptake (Lung): 3.28 %ID/cc
- Drug uptake (Spleen [2]): 0.31 %ID/cc
- Drug uptake [3]: 0.63 %ID/cc
- Drug uptake (Kidney [4]): 2.22 %ID/cc
- Drug uptake (Spleen [5]): 0.71 %ID/cc
- Drug uptake (Kidney [6]): 1.41 %ID/cc
- Drug uptake (Liver [7]): 6.91 %ID/cc
- Drug uptake (Spleen [8]): 0.3 %ID/cc
- Drug uptake [9]: 0.54 %ID/cc
- Drug uptake (Kidney [10]): 2.41 %ID/cc
- Drug uptake [11]: 0.38 %ID/cc
- Drug uptake (Blood [12]): 0.44 %ID/cc
- Drug uptake [13]: 0.89 %ID/cc
- Drug uptake (Blood [14]): 0.72 %ID/cc
- Drug uptake (Liver [15]): 11.18 %ID/cc
- Drug uptake [16]: 0.34 %ID/cc
- Drug uptake (Spleen [17]): 0.19 %ID/cc
- Drug uptake (Spleen [18]): 0.67 %ID/cc
- Drug uptake (Liver [19]): 11.79 %ID/cc
- Drug uptake (Blood [20]): 0.34 %ID/cc
